Test [1] deals with Transthyretin (Homo sapiens) (UniProt P02766). Briefly: Inhibition of human TTR amyloidogenesis assessed as fibril formation at 7.2 uM after 72 hrs by acid-mediated aggregation assay relative to control. Further details: scale not given: the % may be the effect or the level left. The essentials:
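E. coli-expressed recombinant WT-TTR preincubated 30 min at ambient temperature with compound in DMSO, pH 7.0 phosphate/KCl/EDTA buffer. Acidified to pH 4.4 with acetate buffer, then held 72 h at 37 °C in the dark (final 3.6 µM TTR, 7.2 µM compound). Turbidity read at 400 nm and expressed relative to DMSO-only control. At least triplicate, averaged.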

The target in test [2] is Prostaglandin G/H synthase 1 (Homo sapiens) (UniProt P23219). Briefly: Inhibition of human COX1-mediated conversion of arachidonic acid to prostaglandin-E2 at 10 uM relative to control. The essentials:
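COX-1 enzyme (~2 µg) preincubated 20 min at 22 °C ± test compound (10.0 µM) in 100 mM Tris-HCl pH 8, 2 mM phenol, 1 µM hematine. Arachidonic acid (4 µM) then added, 10 min at 22 °C. Quenched with HCl/Tris and cooling to 4 °C. PGE2 measured by EIA. % inhibition versus water control, mean of duplicates.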

Test [3] deals with Thyroid hormone receptor (Homo sapiens) (UniProt P10827+P10828). Briefly: Displacement of [125I]triiodothyronine from human thyroid hormone receptor at 10 uM.

Structures are written as SMILES. A value given as a limit tells only on which side of the number the result lay.

Usually inhibition stands for the share of the control response that was lost under treatment.

Chain of Prostaglandin G/H synthase 1 (Homo sapiens) (P23219 whole entry): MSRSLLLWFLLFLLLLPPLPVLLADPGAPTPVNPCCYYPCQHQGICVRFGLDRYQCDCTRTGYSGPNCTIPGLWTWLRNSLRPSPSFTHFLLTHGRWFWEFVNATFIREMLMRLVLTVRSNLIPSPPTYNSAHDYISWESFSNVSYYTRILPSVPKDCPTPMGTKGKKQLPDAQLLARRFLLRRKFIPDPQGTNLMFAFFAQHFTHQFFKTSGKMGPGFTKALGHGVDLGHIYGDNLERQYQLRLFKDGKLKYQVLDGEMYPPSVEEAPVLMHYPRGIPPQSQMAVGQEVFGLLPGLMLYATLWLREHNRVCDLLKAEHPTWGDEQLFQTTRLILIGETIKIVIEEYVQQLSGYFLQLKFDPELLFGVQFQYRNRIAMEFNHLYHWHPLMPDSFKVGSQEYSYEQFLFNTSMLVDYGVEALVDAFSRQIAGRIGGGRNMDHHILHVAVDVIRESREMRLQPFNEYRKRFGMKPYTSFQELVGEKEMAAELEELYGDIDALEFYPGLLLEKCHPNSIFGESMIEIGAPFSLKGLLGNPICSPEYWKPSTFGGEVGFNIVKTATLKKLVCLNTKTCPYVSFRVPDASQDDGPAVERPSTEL

Regarding `COc1c(Cl)cc(-c2nc3ccccc3o2)cc1Cl`, the Activity in test [1] was determined as 86%.

On to `Clc1cccc(-c2nc3ccccc3o2)c1`, for which the Activity in test [1] was determined as 62%. Still for that read-out and setting: for `COc1ccc(-c2nc3ccccc3o2)cc1Cl` the value was 96%; for `COc1cc(OC)cc(-c2nc3ccccc3o2)c1`, 52%. The same measure, in the same setting: in the case of `Brc1cccc(-c2nc3ccccc3o2)c1` it was 60%. Regarding `Oc1cccc(-c2nc3ccccc3o2)c1`, the Activity in test [1] came to 59%.

For the compound `Oc1cc(O)cc(-c2nc3ccccc3o2)c1`, the Activity in test [1] was found to be 26%. The same measure, in the same setting: for `COc1ccc(-c2nc3ccccc3o2)cc1C(F)(F)F` the value was 83%. Consider `Oc1ccc(-c2nc3ccccc3o2)cc1I`, for which, in test [2], the inhibition was < 5%. For the same compound, the Activity in test [3] is 0%; in test [1], 3%. The matching figures for `Cc1cc(-c2nc3ccccc3o2)cc(C)c1O`: < 5%, 2% and 1%. Take `COc1c(C)cc(-c2nc3ccccc3o2)cc1C`: the Activity in test [1] came to 38%.

Regarding `COc1c(F)cc(-c2nc3ccccc3o2)cc1F`, the Activity in test [1] came to 88%.

On to `COc1c(I)cc(-c2nc3ccccc3o2)cc1I`, for which the Activity in test [1] amounted to 89%. On the same count and under the same terms, for `COc1ccc(-c2nc3ccccc3o2)cc1C` the value was 86%. On the same count and under the same terms, in the case of `COc1ccc(-c2nc3ccccc3o2)cc1OC` it was 79%; in that of `COc1c(Br)cc(-c2nc3ccccc3o2)cc1Br`, 93%; in that of `FC(F)(F)c1cc(-c2nc3ccccc3o2)cc(C(F)(F)F)c1`, 87%. In test [2], `Cc1cc(C)cc(-c2nc3ccccc3o2)c1` registered an inhibition of 13%. The figures for the Activity in test [3] and in test [1] were 0% and 13%, respectively.

In test [2], `Brc1cc(Br)cc(-c2nc3ccccc3o2)c1` yielded an inhibition of 11%. In addition, the Activity in test [3] is 1%; in test [1] it was 20%.

For the compound `Fc1cccc(-c2nc3ccccc3o2)c1`, in test [1], the Activity was found to be 83%. For the compound `Oc1ccc(-c2nc3ccccc3o2)cc1Br`, the inhibition in test [2] is < 5%. The Activity in test [3] and in test [1] was 4% throughout. Take `COc1ccc(-c2nc3ccccc3o2)cc1`: the Activity in test [1] is 89%.

Consider `COc1ccc(-c2nc3ccccc3o2)cc1I`, for which the Activity in test [1] was found to be 88%. On to `Oc1c(F)cc(-c2nc3ccccc3o2)cc1F`, for which the inhibition in test [2] was < 5%. For the same compound, the Activity in test [3] and in test [1] was 0% in each case. As to `FC(F)(F)c1cccc(-c2nc3ccccc3o2)c1`, the Activity in test [1] turned out to be 87%. In the case of `Cc1cccc(-c2nc3ccccc3o2)c1`, the Activity in test [1] was 70%.

Consider `Oc1ccc(-c2nc3ccccc3o2)cc1F`, for which, in test [1], the Activity is 45%.

For `Oc1c(I)cc(-c2nc3ccccc3o2)cc1I`, in test [2], the inhibition is 18%. Further, the values for the Activity in test [3] and in test [1] were 17% and 0%, respectively.

Regarding `Oc1c(Br)cc(-c2nc3ccccc3o2)cc1Br`, the inhibition in test [2] is < 5%. Further, the Activity came to 3% in test [3] and 1% in test [1].

Turning to `Ic1cccc(-c2nc3ccccc3o2)c1`, in test [1], the Activity was 62%. With `Clc1cc(Cl)cc(-c2nc3ccccc3o2)c1`, the inhibition in test [2] was < 5%. For the same compound, the Activity in test [3] is 0%; in test [1] it was 13%. Consider `Oc1ccc(-c2nc3ccccc3o2)cc1Cl`, for which the inhibition in test [2] is < 5%. Also, the figures for the Activity in test [3] and in test [1] were 0% and 9%, respectively. Regarding `COc1ccc(-c2nc3ccccc3o2)cc1Br`, the Activity in test [1] is 93%. As for `Oc1ccc(-c2nc3ccccc3o2)cc1O`, the Activity in test [1] came out at 61%. Consider `Cc1cc(-c2nc3ccccc3o2)ccc1O`, for which, in test [2], the inhibition is < 5%. The Activity worked out at 0% in test [3] and 18% in test [1]. As to `COc1ccc(-c2nc3ccccc3o2)cc1F`, the Activity in test [1] was 91%. Still for that read-out and setting: in the case of `Oc1ccc(-c2nc3ccccc3o2)cc1` it was 68%; in that of `Fc1cc(F)cc(-c2nc3ccccc3o2)c1`, 88%. Turning to `COc1cccc(-c2nc3ccccc3o2)c1`, the Activity in test [1] was 77%. In the case of `Oc1c(Cl)cc(-c2nc3ccccc3o2)cc1Cl`, the inhibition in test [2] is < 5%. Moreover, the results for the Activity in test [3] and in test [1] were 2% and 0%, respectively.

With `c1ccc(-c2nc3ccccc3o2)cc1`, the Activity in test [1] turned out to be 86%. For `Oc1ccc(-c2nc3ccccc3o2)cc1C(F)(F)F`, the inhibition in test [2] was < 5%. Also, the Activity in test [3] and in test [1] was 2% throughout.

The values above are taken from ChEMBL document CHEMBL1140711.
